Reference: ChEMBL document CHEMBL1649247, “Fluoroquinolone resistance in Mycobacterium tuberculosis and mutations in gyrA and gyrB” (2009)
≈ marks a conversion by molar mass, not a printed value. Calls of active or inactive are those of the source. The calls are words filed in the database; no cut-off is given here.

Assays:
[1] = test system: Mycobacterium tuberculosis; test: Antimycobacterial activity against multidrug-resistant Mycobacterium tuberculosis 08-0785 harboring gyrA Ala90Val mutant gene by resazurin microtiter assay; assay type: functional
How it was run: (§1)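 MIC was read by resazurin microtiter assay against ofloxacin, moxifloxacin and gatifloxacin. Isolates were used as fresh Löwenstein-Jensen subcultures kept at 37°C for no longer than 4 weeks.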

[2] = test system: Mycobacterium tuberculosis; test: Antimycobacterial activity against multidrug-resistant Mycobacterium tuberculosis 08-0791 harboring gyrA Ala90Val mutant gene by resazurin microtiter assay; assay type: functional; how it was run: as §1
[3] = test system: Mycobacterium tuberculosis; test: Antimycobacterial activity against multidrug-resistant Mycobacterium tuberculosis 08-0797 harboring gyrA Ala90Val mutant gene by resazurin microtiter assay; assay type: functional; how it was run: as §1
[4] = test system: Mycobacterium tuberculosis; test: Antimycobacterial activity against multidrug-resistant Mycobacterium tuberculosis 99-1914 harboring gyrA Asp94Gly mutant gene by resazurin microtiter assay; assay type: functional; how it was run: as §1
[5] = test system: Mycobacterium tuberculosis; test: Antimycobacterial activity against multidrug-resistant Mycobacterium tuberculosis 01-2230 harboring gyrA Asp94Gly mutant gene by resazurin microtiter assay; assay type: functional
How it was run: (§2)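 Isolates taken from fresh Löwenstein-Jensen subcultures grown at 37°C for at most 4 weeks. Drug stocks 1 mg/ml in 0.1 N NaOH, filter sterilized, stored at −20°C less than 2 months. MIC read by resazurin microtiter assay following a previously described protocol.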

[6] = test system: Mycobacterium tuberculosis; test: Antimycobacterial activity against multidrug-resistant Mycobacterium tuberculosis 08-0810 harboring gyrA Asp94Tyr mutant gene by resazurin microtiter assay; assay type: functional; how it was run: as §1
[7] = test system: Mycobacterium tuberculosis; test: Antimycobacterial activity against multidrug-resistant Mycobacterium tuberculosis 02-2399 harboring gyrA Asp94Tyr mutant gene by resazurin microtiter assay; assay type: functional; how it was run: as §2
[8] = test system: Mycobacterium tuberculosis; test: Antimycobacterial activity against multidrug-resistant Mycobacterium tuberculosis 02-0319 harboring gyrA Asp94Ala mutant gene by resazurin microtiter assay; assay type: functional; how it was run: as §2
[9] = test system: Mycobacterium tuberculosis; test: Antimycobacterial activity against multidrug-resistant Mycobacterium tuberculosis 04-0519 harboring gyrA Ala90Val and Asp94Asn mutant gene by resazurin microtiter assay; assay type: functional; how it was run: as §1
[10] = test system: Mycobacterium tuberculosis; test: Antimycobacterial activity against Mycobacterium tuberculosis 08-0787 harboring gyrA Asp94His mutant gene and deletion of codons 678 and 679 in gyrB mutant gene by resazurin microtiter assay; assay type: functional; how it was run: as §2
[11] = test system: Mycobacterium tuberculosis; test: Antimycobacterial activity against Mycobacterium tuberculosis 08-0745 harboring gyrA Asp89Asn mutant gene by resazurin microtiter assay; assay type: functional; how it was run: as §2
[12] = test system: Mycobacterium tuberculosis; test: Antimycobacterial activity against multidrug-resistant Mycobacterium tuberculosis 01-2834 by resazurin microtiter assay; assay type: functional; how it was run: as §2
[13] = test system: Mycobacterium tuberculosis; test: Antimycobacterial activity against multidrug-resistant Mycobacterium tuberculosis 08-0794 harboring gyrA Thr80Ala mutant gene by resazurin microtiter assay; assay type: functional; how it was run: as §1
[14] = test system: Mycobacterium tuberculosis; test: Antimycobacterial activity against Mycobacterium tuberculosis 08-0773 harboring gyrA Pro8Ala mutant gene by resazurin microtiter assay; assay type: functional; how it was run: as §2
[15] = test system: Mycobacterium tuberculosis; test: Antimycobacterial activity against Mycobacterium tuberculosis 08-0769 harboring gyrA putative promoter mutant gene by resazurin microtiter assay; assay type: functional; how it was run: as §2
[16] = test system: Mycobacterium tuberculosis; test: Antimycobacterial activity against Mycobacterium tuberculosis 08-0771 harboring gyrA putative promoter mutant gene by resazurin microtiter assay; assay type: functional; how it was run: as §2
[17] = test system: Mycobacterium tuberculosis; test: Antimycobacterial activity against multidrug-resistant Mycobacterium tuberculosis 08-0777 by resazurin microtiter assay; assay type: functional; how it was run: as §1
[18] = test system: Mycobacterium tuberculosis; test: Antimycobacterial activity against Mycobacterium tuberculosis 00-0715 harboring gyrA Ala90Val mutant gene assessed as microbial susceptibility by agar proportion method; assay type: functional, organism-based
How it was run: (§3)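 Clinical isolates freshly subcultured on Löwenstein-Jensen medium, held at 37°C no longer than 4 weeks. Fluoroquinolone stocks 1 mg/ml in 0.1 N NaOH, filter sterilized, kept at −20°C under 2 months. Standard proportion method on 7H11 agar; breakpoints 2 mg/liter ofloxacin, 0.5 mg/liter moxifloxacin and gatifloxacin; scored susceptible or resistant.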

[19] = test system: Mycobacterium tuberculosis; test: Antimycobacterial activity against multidrug-resistant Mycobacterium tuberculosis 03-0738 harboring gyrA Ala90Val mutant gene assessed as microbial susceptibility by agar proportion method; assay type: functional, organism-based
How it was run: (§4)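 Clinical isolates freshly subcultured on Löwenstein-Jensen medium at 37°C for no more than 4 weeks. Susceptibility by standard proportion method on 7H11 agar at breakpoints of 2 mg/liter ofloxacin and 0.5 mg/liter moxifloxacin and gatifloxacin. Drug stocks 1 mg/ml in 0.1 N NaOH, filter sterilized, held at −20°C under 2 months. Isolates scored susceptible or resistant.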

[20] = test system: Mycobacterium tuberculosis; test: Antimycobacterial activity against multidrug-resistant Mycobacterium tuberculosis 08-0757 harboring gyrA Ala90Val mutant gene assessed as microbial susceptibility by agar proportion method; assay type: functional, organism-based; how it was run: as §4
[21] = test system: Mycobacterium tuberculosis; test: Antimycobacterial activity against multidrug-resistant Mycobacterium tuberculosis 08-0785 harboring gyrA Ala90Val mutant gene assessed as microbial susceptibility by agar proportion method; assay type: functional, organism-based; how it was run: as §4
[22] = test system: Mycobacterium tuberculosis; test: Antimycobacterial activity against multidrug-resistant Mycobacterium tuberculosis 99-1914 harboring gyrA Asp94Gly mutant gene assessed as microbial susceptibility by agar proportion method; assay type: functional, organism-based; how it was run: as §4
[23] = test system: Mycobacterium tuberculosis; test: Antimycobacterial activity against Mycobacterium tuberculosis 02-1975 harboring gyrA Asp94Gly mutant gene assessed as microbial susceptibility by agar proportion method; assay type: functional, organism-based; how it was run: as §3
[24] = test system: Mycobacterium tuberculosis; test: Antimycobacterial activity against multidrug-resistant Mycobacterium tuberculosis 01-2230 harboring gyrA Asp94Gly mutant gene assessed as microbial susceptibility by agar proportion method; assay type: functional, organism-based; how it was run: as §3
[25] = test system: Mycobacterium tuberculosis; test: Antimycobacterial activity against multidrug-resistant Mycobacterium tuberculosis 08-0744 harboring gyrA Asp94Tyr mutant gene assessed as microbial susceptibility by agar proportion method; assay type: functional, organism-based; how it was run: as §4
[26] = test system: Mycobacterium tuberculosis; test: Antimycobacterial activity against Mycobacterium tuberculosis 04-0649 harboring gyrA Asp94Asn mutant gene assessed as microbial susceptibility by agar proportion method; assay type: functional, organism-based; how it was run: as §3
[27] = test system: Mycobacterium tuberculosis; test: Antimycobacterial activity against multidrug-resistant Mycobacterium tuberculosis 02-2399 harboring gyrA Asp94Tyr mutant gene assessed as microbial susceptibility by agar proportion method; assay type: functional, organism-based; how it was run: as §3
[28] = test system: Mycobacterium tuberculosis; test: Antimycobacterial activity against Mycobacterium tuberculosis 08-0787 harboring gyrA Asp94His mutant gene assessed as microbial susceptibility and deletion of codons 678 and 679 in gyrB mutant gene assessed as microbial susceptibility by agar proportion method; assay type: functional, organism-based; how it was run: as §3
[29] = test system: Mycobacterium tuberculosis; test: Antimycobacterial activity against multidrug-resistant Mycobacterium tuberculosis 01-2834 by agar proportion method; assay type: functional, organism-based; how it was run: as §3
[30] = test system: Mycobacterium tuberculosis; test: Antimycobacterial activity against Mycobacterium tuberculosis 08-0815 harboring gyrA Thr80Ala and Ala90Gly mutant gene assessed as microbial susceptibility by agar proportion method; assay type: functional, organism-based; how it was run: as §3
[31] = test system: Mycobacterium tuberculosis; test: Antimycobacterial activity against Mycobacterium tuberculosis 08-0773 harboring gyrA Pro8Ala mutant gene assessed as microbial susceptibility by agar proportion method; assay type: functional, organism-based; how it was run: as §3
[32] = test system: Mycobacterium tuberculosis; test: Antimycobacterial activity against Mycobacterium tuberculosis 08-0771 harboring gyrA putative promoter mutant gene assessed as microbial susceptibility by agar proportion method; assay type: functional, organism-based; how it was run: as §3
[33] = test system: Mycobacterium tuberculosis; test: Antimycobacterial activity against multidrug-resistant Mycobacterium tuberculosis 08-0746 assessed as microbial susceptibility by agar proportion method; assay type: functional, organism-based; how it was run: as §4
[34] = test system: Mycobacterium tuberculosis; test: Antimycobacterial activity against multidrug-resistant Mycobacterium tuberculosis 08-0777 assessed as microbial susceptibility by agar proportion method; assay type: functional, organism-based; how it was run: as §4
[35] = test system: Mycobacterium tuberculosis; test: Antimycobacterial activity against multidrug-resistant Mycobacterium tuberculosis 03-0738 harboring gyrA Ala90Val mutant gene by resazurin microtiter assay; assay type: functional; how it was run: as §1
[36] = test system: Mycobacterium tuberculosis; test: Antimycobacterial activity against multidrug-resistant Mycobacterium tuberculosis 01-1647 harboring gyrA Ala90Val mutant gene by resazurin microtiter assay; assay type: functional; how it was run: as §2
[37] = test system: Mycobacterium tuberculosis; test: Antimycobacterial activity against multidrug-resistant Mycobacterium tuberculosis 01-0930 harboring gyrA Ala90Val mutant gene by resazurin microtiter assay; assay type: functional; how it was run: as §2

## COc1c(N2C[C@@H]3CCCN[C@@H]3C2)c(F)cc2c(=O)c(C(=O)O)cn(C3CC3)c12 [MOXIFLOXACIN]
[1]
  MIC: 2 µg/mL (≈ 4.98 µM)
[2]
  MIC: 0.5 µg/mL (≈ 1.25 µM)
[3]
  MIC: 1 µg/mL (≈ 2.49 µM)
[4]
  MIC: 2 µg/mL (≈ 4.98 µM)
[5]
  MIC: 2 µg/mL (≈ 4.98 µM)
[6]
  MIC: 2 µg/mL (≈ 4.98 µM)
[7]
  MIC: 0.5 µg/mL (≈ 1.25 µM)
[8]
  MIC: 0.5 µg/mL (≈ 1.25 µM)
[9]
  MIC: >8 µg/mL
[10]
  MIC: 2 µg/mL (≈ 4.98 µM)
[11]
  MIC: 2 µg/mL (≈ 4.98 µM)
[12]
  MIC: 1 µg/mL (≈ 2.49 µM)
[13]
  MIC: <=0.125 mg/L
[14]
  MIC: <=0.125 mg/L
[15]
  MIC: <=0.125 mg/L
[16]
  MIC: <=0.125 mg/L
[17]
  MIC: ≤ 0.125 µg/mL
[18]
  Activity: inactive
[19]
  Activity: inactive
[20]
  Activity: inactive
[21]
  Activity: inactive
[22]
  Activity: inactive
[23]
  Activity: inactive
[24]
  Activity: inactive
[25]
  Activity: inactive
[26]
  Activity: inactive
[27]
  Activity: inactive
[28]
  Activity: inactive
[29]
  Activity: inactive
[30]
  Activity: Active
[31]
  Activity: Active
[32]
  Activity: Active
[33]
  Activity: Active
[34]
  Activity: Active
[35]
  MIC: 0.25 µg/mL (≈ 0.623 µM)
[36]
  MIC: 0.5 µg/mL (≈ 1.25 µM)
[37]
  MIC: 0.5 µg/mL (≈ 1.25 µM)

## CC1COc2c(N3CCN(C)CC3)c(F)cc3c(=O)c(C(=O)O)cn1c23 (centres undefined) [OFLOXACIN]
[1]
  MIC: 8 µg/mL (≈ 22.1 µM)
[2]
  MIC: 4 µg/mL (≈ 11.1 µM)
[3]
  MIC: 4 µg/mL (≈ 11.1 µM)
[4]
  MIC: 8 µg/mL (≈ 22.1 µM)
[5]
  MIC: 8 µg/mL (≈ 22.1 µM)
[6]
  MIC: 8 µg/mL (≈ 22.1 µM)
[7]
  MIC: 4 µg/mL (≈ 11.1 µM)
[8]
  MIC: 4 µg/mL (≈ 11.1 µM)
[9]
  MIC: >32 µg/mL
[10]
  MIC: 4 µg/mL (≈ 11.1 µM)
[11]
  MIC: 4 µg/mL (≈ 11.1 µM)
[12]
  MIC: 4 µg/mL (≈ 11.1 µM)
[13]
  MIC: 0.5 µg/mL (≈ 1.38 µM)
[14]
  MIC: 0.5 µg/mL (≈ 1.38 µM)
[15]
  MIC: 1 µg/mL (≈ 2.77 µM)
[16]
  MIC: 1 µg/mL (≈ 2.77 µM)
[17]
  MIC: 0.5 µg/mL (≈ 1.38 µM)
[18]
  Activity: inactive
[19]
  Activity: inactive
[20]
  Activity: inactive
[21]
  Activity: inactive
[22]
  Activity: inactive
[23]
  Activity: inactive
[24]
  Activity: inactive
[25]
  Activity: inactive
[26]
  Activity: inactive
[27]
  Activity: inactive
[28]
  Activity: inactive
[29]
  Activity: inactive
[30]
  Activity: Active
[31]
  Activity: Active
[32]
  Activity: Active
[33]
  Activity: Active
[34]
  Activity: Active
[35]
  MIC: 4 µg/mL (≈ 11.1 µM)
[36]
  MIC: 4 µg/mL (≈ 11.1 µM)
[37]
  MIC: 4 µg/mL (≈ 11.1 µM)
